{
  "source": "ChEMBL document CHEMBL1139556",
  "about": "“Synthesis and biological evaluation of gemcitabine-lipid conjugate (NEO6002)” (Bioorg Med Chem Lett, 2005)",
  "key": {"Cell line [1]": {"test_system": "Cell line", "experiment": "Ability (18 umol/kg) tested for inhibition of BxPC-3 human pancreatic tumor growth (n=8)", "type": "functional", "summary_of_the_method": "(§1)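 BxPC-3 human pancreatic tumour cells (5 × 10⁶) implanted subcutaneously in SCID mice. At 80–160 mm³, tumours randomised into groups. Dosing on days 1, 7, 15, 22, 26, 29 and 33, with an equal-volume vehicle control group. Tumour volume measured by Vernier calipers, followed up to 50 days. % growth = 100 × (Vt/V0), where V0 is the volume on the first treatment day.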"}, "Cell line [2]": {"test_system": "Cell line", "experiment": "Ability (36 umol/kg) tested for inhibition of BxPC-3 human pancreatic tumor growth (n=8)", "type": "functional", "summary_of_the_method": "as §1"}, "Cell line [3]": {"test_system": "Cell line", "experiment": "Ability (9 umol/kg) tested for inhibition of BxPC-3 human pancreatic tumor growth (n=8)", "type": "functional", "summary_of_the_method": "as §1"}, "[4]": {"experiment": "Ability (27 umol/kg) tested on mortality of non-diseased CD2F1 mice at day 8 (n=8)", "type": "ADME", "settings": "CD2F1, mouse, in vivo", "summary_of_the_method": "(§2)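 Multiple-dose toxicity in non-diseased CD2F1 mice. Five or six daily doses given (schedule days 1–5 or 1–6). Mortality recorded, reported as % mortality at day 8.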"}, "[5]": {"experiment": "Ability (36 umol/kg) tested on mortality of non-diseased CD2F1 mice at day 8 (n=8)", "type": "ADME", "settings": "CD2F1, mouse, in vivo", "summary_of_the_method": "as §2"}, "[6]": {"experiment": "Ability (18 umol/kg) tested on mortality of non-diseased CD2F1 mice at day 8 (n=8)", "type": "ADME", "settings": "CD2F1, mouse, in vivo", "summary_of_the_method": "as §2"}},
  "data": [
    {"smiles": "CCCCCCOCC(COP(=O)(OC)OCC(COP(=O)(OC)OCC(COCCCCCC)OCCCCCC)OC(=O)CCC(=O)OC[C@H]1O[C@@H](n2ccc(N)nc2=O)C(F)(F)[C@@H]1O)OCCCCCC", "note": "(stereo partly drawn)", "values": [
      {"measurement": "Growth", "setting": "Cell line [1]", "value": 1393, "unit": "%"},
      {"measurement": "Growth", "setting": "Cell line [2]", "value": 1022, "unit": "%"},
      {"measurement": "Growth", "setting": "Cell line [3]", "value": 1387, "unit": "%"}
    ]},
    {"smiles": "Nc1ccn([C@@H]2O[C@H](CO)[C@@H](O)C2(F)F)c(=O)n1", "note": "[GEMCITABINE]", "values": [
      {"measurement": "Growth", "setting": "Cell line [1]", "value": 2007, "unit": "%"},
      {"measurement": "mortality at 8 day", "setting": "[4]", "value": 100, "unit": "%"},
      {"measurement": "mortality at 8 day", "setting": "[5]", "value": 100, "unit": "%"},
      {"measurement": "mortality at 8 day", "setting": "[6]", "value": 0, "unit": "%"},
      {"measurement": "Growth", "setting": "Cell line [3]", "value": 1942, "unit": "%"}
    ]}
  ]
}
